Measurements from ChEMBL document CHEMBL4699573, “Design, Synthesis, and Pharmacological Evaluation of Analogues Derived from the PLEV Tetrapeptide as Protein-Protein Interaction Modulators of Voltage-Gated Sodium Channel 1.6” (J Med Chem, 2020).
pIC50, pKd: −log10 of the molar value. Active and inactive are the calls of the source. No cut-off for these calls is given here. Residues, ends and D or L forms follow the SMILES beside them. *: point of attachment. Adamantane1carbonyl = O=C(C12CC3CC(CC(C3)C1)C2)*; Pyrrolidide = C1CCN(*)C1; Cbz = O=C(OCc1ccccc1)*; OcHex = C1CCC(O*)CC1; OtBu = CC(C)(C)O*; OAll = C=CCO*

What was measured:
[1] = target: T1, Fibroblast growth factor 14 (Homo sapiens) (UniProt Q92915); test: Binding affinity to human recombinant FGF14 expressed in Escherichia coli BL21 assessed as dissociation rate constant by SPR analysis; settings: filed as modulator
T1 sequence (whole entry): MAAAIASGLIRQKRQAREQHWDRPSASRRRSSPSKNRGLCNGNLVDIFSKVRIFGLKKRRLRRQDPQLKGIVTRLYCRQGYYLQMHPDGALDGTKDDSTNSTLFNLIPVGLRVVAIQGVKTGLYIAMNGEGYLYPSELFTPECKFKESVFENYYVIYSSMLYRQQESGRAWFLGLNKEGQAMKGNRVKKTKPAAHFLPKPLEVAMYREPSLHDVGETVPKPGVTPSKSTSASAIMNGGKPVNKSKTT
Procedure, shortened: (§1)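 Biacore T100 runs with FGF14 (17,896 RU) or Nav1.6 C-tail (6,800 RU) amine-coupled on CM5 at pH 5.5. Compounds at 0.195–200 μM in PBS, 0.005% Tween-20, 2% DMSO; 50 μL/min at 25 °C. 120 s association, 150 s dissociation, DMSO calibration, blank subtraction. Rates from a Langmuir 1:1 fit; KD averages the kinetic and steady-state values. At least duplicate experiments.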

[2] = target: T1, Fibroblast growth factor 14 (Homo sapiens); test: Binding affinity to human recombinant FGF14 expressed in Escherichia coli BL21 assessed as assessed as induction of protein denaturation by measuring change in melting temperature at 50 uM by fluorescent dye based thermal shift assay; settings: filed as modulator
[3] = target: T2, Fibroblast growth factor 14 (Homo sapiens, UniProt Q92915); test: Binding affinity to human recombinant FGF14 expressed in Escherichia coli BL21 assessed as dissociation constant by SPR analysis; procedure, shortened: as §1
T2 sequence (Q92915 whole entry): T1 sequence (whole entry)

[4] = Modulation of recombinant human FGF141b (1 to 252 residues)-recombinant human Nav1.6 C-terminal tail (1763 to 1976 residues) protein-protein interaction expressed in HEK293 cells measured at 2 mins interval for 20 mins by split-luciferase complementation assay; assay type: cell-based
Procedure, shortened: (§2)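 Double-stable HEK293 line expressing CLuc-FGF14 and CD4-Nav1.6-C-tail-NLuc, kept on G418 and puromycin. Cells seeded for 24 h, then given compound for 1 h in serum-free, phenol red-free DMEM/F12 with a final 0.5% DMSO: 50 μM for screening, 0.25–100 μM over eight concentrations for dose-response; n = 4. D-luciferin added and read every 2 min for 20 min at 37 °C. Peak luminescence expressed as percent of per-plate DMSO mean (n = 32). IC50 from four-parameter nonlinear fit. At least 3 experiments.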

[5] = tested on: HEK293; test: Inhibition of full-length Photinus pyralis luciferase transfected in HEK293 cells at 25 uM incubated for 1 hrs by split-luciferase complementation assay; assay type: cell-based
Procedure, shortened: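 HEK293 cells transfected with full-length Photinus pyralis luciferase, then treated 1 h with 25 μM compound (n = 4) or 0.5% DMSO (n = 32). Luminescence read after D-luciferin addition, as in the LCA, normalized to per-plate DMSO controls. One-way ANOVA with Dunnett's test.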

[6] = target: T3, Sodium channel protein type 8 subunit alpha (Homo sapiens, UniProt Q9UQD0); test: Binding affinity to human recombinant Nav1.6 C-terminal domain expressed in Escherichia coli BL21 assessed as dissociation rate constant by SPR analysis; settings: filed as modulator; procedure, shortened: as §1
Target sequence in this assay (Q9UQD0 whole entry, looked up, the tested form may be a part): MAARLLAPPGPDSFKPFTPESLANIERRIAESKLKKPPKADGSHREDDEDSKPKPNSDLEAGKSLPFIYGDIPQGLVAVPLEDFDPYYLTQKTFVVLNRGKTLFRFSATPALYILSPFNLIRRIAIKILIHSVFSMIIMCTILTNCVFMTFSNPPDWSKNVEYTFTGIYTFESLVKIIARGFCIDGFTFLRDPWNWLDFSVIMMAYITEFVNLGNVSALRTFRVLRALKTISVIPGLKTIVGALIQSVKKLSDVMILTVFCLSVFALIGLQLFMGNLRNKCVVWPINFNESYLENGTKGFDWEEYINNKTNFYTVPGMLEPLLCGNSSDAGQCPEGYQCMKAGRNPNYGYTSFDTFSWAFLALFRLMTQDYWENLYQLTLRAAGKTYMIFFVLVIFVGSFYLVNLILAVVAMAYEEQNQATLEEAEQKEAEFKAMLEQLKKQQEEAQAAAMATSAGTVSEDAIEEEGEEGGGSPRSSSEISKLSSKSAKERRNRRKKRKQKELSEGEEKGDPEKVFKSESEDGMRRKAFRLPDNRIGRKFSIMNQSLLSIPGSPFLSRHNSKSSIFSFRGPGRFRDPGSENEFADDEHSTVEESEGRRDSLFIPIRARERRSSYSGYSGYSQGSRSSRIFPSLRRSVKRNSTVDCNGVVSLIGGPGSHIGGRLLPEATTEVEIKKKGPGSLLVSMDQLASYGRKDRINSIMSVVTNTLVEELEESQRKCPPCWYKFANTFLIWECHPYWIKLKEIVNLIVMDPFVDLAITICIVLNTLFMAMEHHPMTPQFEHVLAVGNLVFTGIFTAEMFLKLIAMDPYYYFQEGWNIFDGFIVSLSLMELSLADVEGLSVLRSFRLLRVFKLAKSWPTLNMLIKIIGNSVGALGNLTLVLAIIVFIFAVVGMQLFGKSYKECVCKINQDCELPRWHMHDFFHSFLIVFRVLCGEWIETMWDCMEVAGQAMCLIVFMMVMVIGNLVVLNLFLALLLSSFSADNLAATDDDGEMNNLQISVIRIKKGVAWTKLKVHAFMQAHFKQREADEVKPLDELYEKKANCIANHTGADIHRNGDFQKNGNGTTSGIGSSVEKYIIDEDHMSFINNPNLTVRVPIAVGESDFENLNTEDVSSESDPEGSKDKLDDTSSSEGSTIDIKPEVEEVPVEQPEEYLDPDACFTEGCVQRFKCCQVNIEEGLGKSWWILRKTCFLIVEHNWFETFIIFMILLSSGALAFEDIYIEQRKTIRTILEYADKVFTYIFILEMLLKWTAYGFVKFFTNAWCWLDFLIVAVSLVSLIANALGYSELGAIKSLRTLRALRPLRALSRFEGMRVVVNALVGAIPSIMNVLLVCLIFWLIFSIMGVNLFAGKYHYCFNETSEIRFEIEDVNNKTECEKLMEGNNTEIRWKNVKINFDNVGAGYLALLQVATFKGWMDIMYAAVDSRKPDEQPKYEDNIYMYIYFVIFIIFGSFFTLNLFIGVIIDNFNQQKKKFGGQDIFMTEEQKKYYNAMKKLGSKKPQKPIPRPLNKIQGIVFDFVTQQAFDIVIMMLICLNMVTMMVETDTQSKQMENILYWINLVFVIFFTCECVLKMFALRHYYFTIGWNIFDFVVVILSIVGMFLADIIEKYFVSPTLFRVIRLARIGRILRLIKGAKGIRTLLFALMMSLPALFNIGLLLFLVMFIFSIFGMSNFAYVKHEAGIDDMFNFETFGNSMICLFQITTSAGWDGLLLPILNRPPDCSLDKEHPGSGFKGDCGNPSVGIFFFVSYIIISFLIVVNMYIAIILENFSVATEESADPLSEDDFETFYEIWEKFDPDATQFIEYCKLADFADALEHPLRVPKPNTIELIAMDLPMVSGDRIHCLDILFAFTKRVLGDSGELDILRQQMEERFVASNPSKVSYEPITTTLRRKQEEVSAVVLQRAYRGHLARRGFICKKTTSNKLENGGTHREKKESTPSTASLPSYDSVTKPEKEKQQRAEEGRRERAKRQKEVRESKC

[7] = target: T1, Fibroblast growth factor 14 (Homo sapiens); test: Binding affinity to human recombinant FGF14 expressed in Escherichia coli BL21 assessed as association rate constant by SPR analysis; settings: filed as modulator; procedure, shortened: as §1
[8] = target: T3, Sodium channel protein type 8 subunit alpha; test: Binding affinity to human recombinant Nav1.6 C-terminal domain expressed in Escherichia coli BL21 assessed as assessed as induction of protein denaturation by measuring change in melting temperature at 10 uM by fluorescent dye based thermal shift assay; settings: filed as modulator, dose 50.0 µM
Target sequence in this assay (Q9UQD0 whole entry, looked up, the tested form may be a part): as above

[9] = target: T3, Sodium channel protein type 8 subunit alpha; test: Binding affinity to human recombinant Nav1.6 C-terminal domain expressed in Escherichia coli BL21 assessed as dissociation constant by SPR analysis; procedure, shortened: as §1
Target sequence in this assay (Q9UQD0 whole entry, the tested form may be a part): as the sequence (Q9UQD0 whole entry, looked up, the tested form may be a part) above

[10] = tested on: HEK293; test: (§3) Modulation of recombinant human FGF141b (1 to 252 residues)-recombinant human Nav1.6 C-terminal tail (1763 to 1976 residues) protein-protein interaction expressed in HEK293 cells measured at 2 mins interval for 20 mins by split-luciferase complementation assay relative to control; assay type: cell-based; settings: filed as modulator, time min 2-20; procedure, shortened: as §2
[11] = tested on: HEK293; test: Cytotoxicity against HEK293 cells assessed as reduction in cell viability measured after 18 hrs by celltiter-blue assay; settings: human, hek293, 18 h
[12] = tested on: HEK293; test: as §3, with “cells assessed as relative luminescence value at 50 uM” for “cells”; assay type: cell-based; settings: filed as modulator, time min 2-20; procedure, shortened: as §2
[13] = target: T3, Sodium channel protein type 8 subunit alpha; test: Binding affinity to human recombinant Nav1.6 C-terminal domain expressed in Escherichia coli BL21 assessed as association rate constant by SPR analysis; settings: filed as modulator; procedure, shortened: as §1
Target sequence in this assay (Q9UQD0 whole entry, looked up, the tested form may be a part): as above

| Compound | K [1] | ΔTm [2] | pKd [3] | pIC50 [4] | inhibition [5] | K [6] | K [7] | ΔTm [8] | pKd [9] | Efficacy [10] | Activity [11] | Activity [12] | K [13] |
| --- | --- | --- | --- | --- | --- | --- | --- | --- | --- | --- | --- | --- | --- |
| CC(C)C[C@H](NC(=O)[C@@H]1CCCN1C(=O)C12CC3CC(CC(C3)C1)C2)C(=O)N[C@@H](CCC(=O)OC(C)(C)C)C(=O)N[C@H](C(=O)OC(C)(C)C)C(C)C (Adamantane1carbonyl-PLE(OtBu)V-OtBu) | 5.8 10^-3/s | -0.89 °C | 5.16 | 4.47 | inactive | 7.94 10^-3/s | 1.62 10^3/M/s | -0.13 °C | < 3.70 | 92.1% | Non-Toxic | 33.6% | 8.29 10^5/M/s |
| CC(C)C[C@H](NC(=O)[C@@H]1CCCN1C(=O)OCc1ccccc1)C(=O)N[C@@H](CCC(=O)OC(C)(C)C)C(=O)N[C@H](C(=O)N1CCCC1)C(C)C (Cbz-PLE(OtBu)V-Pyrrolidide) | 9.91 10^-4/s | 3.38 °C | 3.72 | 4.48 | inactive |  | 4.61 10^2/M/s | -0.48 °C |  | 96.9% | Non-Toxic | 14% |  |
| CCOC(=O)[C@@H](NC(=O)[C@H](CCC(=O)OC(C)(C)C)NC(=O)[C@H](CC(C)C)NC(=O)[C@@H]1CCCN1C(=O)C12CC3CC(CC(C3)C1)C2)C(C)C (Adamantane1carbonyl-PLE(OtBu)V-OEt) | 2.05 10^-2/s |  | 5.02 | 4.88 |  | 1.22 10^-2/s | 2.17 10^2/M/s |  | 4.17 | 82.3% |  |  | 2.64 10^3/M/s |
| C=CCOC(=O)[C@@H](NC(=O)[C@H](CCC(=O)OC(C)(C)C)NC(=O)[C@H](CC(C)C)NC(=O)[C@@H]1CCCN1C(=O)C12CC3CC(CC(C3)C1)C2)C(C)C (Adamantane1carbonyl-PLE(OtBu)V-OAll) | 9.32 10^-3/s | -4.55 °C | 5.88 | 4.94 | inactive | 2.73 10^-3/s | 1.79 10^4/M/s | 0.04 °C | < 3.70 | 95.5% | Non-Toxic | 5% | 6.16 10^6/M/s |
| CC(C)C[C@H](NC(=O)[C@@H]1CCCN1C(=O)C12CC3CC(CC(C3)C1)C2)C(=O)N[C@@H](CCC(=O)OC(C)(C)C)C(=O)N[C@H](C(=O)OC1CCCCC1)C(C)C (Adamantane1carbonyl-PLE(OtBu)V-OcHex) | 1.39 10^-2/s | -2.21 °C | 5.15 | 4.45 | inactive | 1.7 10^-4/s | 7.35 10^3/M/s | 0.43 °C | < 3.70 | 69.9% | Non-Toxic | 43.4% | 7.16 10^5/M/s |
